Data from ChEMBL document CHEMBL3045640, “Synthesis and insecticidal activity of novel carbamate derivatives as potential dual-binding site acetylcholinesterase inhibitors” (J Agric Food Chem, 2010).

Legend:
[1] = molecular target: Acetylcholinesterase (Musca domestica) (UniProt Q7YWJ9); assay: Dual-site binding inhibition of AChE in Musca domestica (house fly) brain at 100 mg/l
Lipaphis erysimi = assay: In vivo insecticidal activity against apterous adult stage of Lipaphis erysimi (mustard aphids) in chinese cabbage leaves assessed as mortality at 300 mg/l at 25 degC treated for 10 secs measured after 24 hr; format: functional
In short: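 Aphids were reared at 25 (±1) °C, 60 (±5)% RH and a 14 h photoperiod. Acetone stocks at 10 g/L were diluted with water containing 0.1% Triton X-100. Chinese cabbage leaf disks carrying 35 apterous adults were dipped for 10 s, dried, then held at 25 °C. Mortality was scored at 24 h against untreated controls. Three replicates were run, and corrected mortality was calculated.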

[2] = molecular target: Acetylcholinesterase (Musca domestica) (UniProt Q7YWJ9); assay: Ratio of MT IC50 to compound IC50 for AChE in Musca domestica (house fly) brain
[3] = molecular target: Acetylcholinesterase (Musca domestica) (UniProt Q7YWJ9); assay: Ratio of MH IC50 to compound IC50 for AChE in Musca domestica (house fly) brain
Acetylcholinesterase = Acetylcholinesterase (Musca domestica, UniProt Q7YWJ9); assay: Dual-site binding inhibition of AChE in Musca domestica (house fly) brain; format: tissue-based
Sequence of Acetylcholinesterase (Q7YWJ9 whole entry): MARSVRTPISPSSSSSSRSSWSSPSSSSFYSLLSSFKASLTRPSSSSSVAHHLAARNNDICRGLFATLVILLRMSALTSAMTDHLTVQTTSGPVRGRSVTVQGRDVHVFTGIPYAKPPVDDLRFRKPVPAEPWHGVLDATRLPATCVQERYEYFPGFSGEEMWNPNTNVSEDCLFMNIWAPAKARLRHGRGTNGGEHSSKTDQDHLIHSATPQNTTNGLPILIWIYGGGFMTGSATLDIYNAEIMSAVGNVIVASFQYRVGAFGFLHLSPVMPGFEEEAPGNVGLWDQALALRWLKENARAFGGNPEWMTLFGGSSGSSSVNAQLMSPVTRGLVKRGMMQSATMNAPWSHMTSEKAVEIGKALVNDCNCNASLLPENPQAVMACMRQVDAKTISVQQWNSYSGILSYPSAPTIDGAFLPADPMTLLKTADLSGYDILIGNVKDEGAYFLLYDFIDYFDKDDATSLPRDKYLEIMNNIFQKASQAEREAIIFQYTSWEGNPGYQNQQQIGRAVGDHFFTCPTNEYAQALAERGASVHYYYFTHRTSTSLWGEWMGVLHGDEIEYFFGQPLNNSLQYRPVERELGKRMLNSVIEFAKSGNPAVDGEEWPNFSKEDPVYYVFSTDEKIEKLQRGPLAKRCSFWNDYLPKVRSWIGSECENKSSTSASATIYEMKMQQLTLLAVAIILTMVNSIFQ
In short: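 Enzyme was prepared from heads of adult houseflies, females and males in a 1:1 ratio. The inhibition procedure followed previously reported methods.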

Sequence of Acetylcholinesterase (Musca domestica) (Q7YWJ9 1-692): as the sequence (Q7YWJ9 whole entry) above

CN(C)C(=O)Oc1cccc(OCCCCOc2ccc(C(F)(F)F)cc2)c1
inhibition [1]: 20%

CNC(=O)Oc1ccccc1OCCOc1ccc(C(F)(F)F)cc1
inhibition [1]: 13%

CNC(=O)Oc1ccc(OCCCCOc2ccc(C(F)(F)F)cc2)cc1
inhibition [1]: 4%

CNC(=O)Oc1cccc(OCCCCOc2ccccc2OC)c1
inhibition [1]: 46%

CNC(=O)Oc1ccc(OCCCOc2ccc(C(F)(F)F)cc2)cc1
inhibition [1]: 2%

CN(C)C(=O)Oc1ccccc1OCCCCOc1ccc(C(F)(F)F)cc1
inhibition [1]: 7%

CN(C)C(=O)Oc1cccc(OCCOc2ccc(C(F)(F)F)cc2)c1
inhibition [1]: 8%

CNC(=O)Oc1cccc(OC/C=C/COc2ccc([N+](=O)[O-])cc2)c1
inhibition [1]: 45%

CNC(=O)Oc1cccc(OCCCCOc2ccccc2[N+](=O)[O-])c1
mortality at 300 µg/mL (Lipaphis erysimi): 93% | Ratio IC50 [2]: 2 | Ratio IC50 [3]: 13 | IC50 (Acetylcholinesterase): 61 µM | inhibition [1]: 80%

CNC(=O)Oc1cccc(OCCCCOc2ccc([N+](=O)[O-])cc2)c1
mortality at 300 µg/mL (Lipaphis erysimi): 92% | Ratio IC50 [2]: 3 | Ratio IC50 [3]: 17 | IC50 (Acetylcholinesterase): 46 µM | inhibition [1]: 80%

CNC(=O)Oc1cccc(OCCCCOc2cccc([N+](=O)[O-])c2)c1
mortality at 300 µg/mL (Lipaphis erysimi): 98% | Ratio IC50 [2]: 12 | Ratio IC50 [3]: 62 | IC50 (Acetylcholinesterase): 12 µM | inhibition [1]: 92%

CNC(=O)Oc1cccc(OCCCCOc2ccc(C(F)(F)F)cc2)c1
mortality at 300 µg/mL (Lipaphis erysimi): 92% | Ratio IC50 [2]: 1 | Ratio IC50 [3]: 7 | IC50 (Acetylcholinesterase): 107 µM | inhibition [1]: 62%

CN(C)C(=O)Oc1ccc(OCCCCOc2ccc(C(F)(F)F)cc2)cc1
inhibition [1]: 6%

CN(C)C(=O)Oc1ccccc1OCCOc1ccc(C(F)(F)F)cc1
inhibition [1]: 15%

CN(C)C(=O)Oc1ccccc1OCCCOc1ccc(C(F)(F)F)cc1
inhibition [1]: 25%

CNC(=O)Oc1ccccc1OCCCOc1ccc(C(F)(F)F)cc1
inhibition [1]: 25%

CN(C)C(=O)Oc1cccc(OCCCOc2ccc(C(F)(F)F)cc2)c1
inhibition [1]: 27%

CN(C)C(=O)Oc1ccc(OC/C=C/COc2ccc(C(F)(F)F)cc2)cc1
inhibition [1]: 0%

CNC(=O)Oc1ccc(OC/C=C/COc2ccc(C(F)(F)F)cc2)cc1
inhibition [1]: 3%

CN(C)C(=O)Oc1ccc(OCCOc2ccc(C(F)(F)F)cc2)cc1
inhibition [1]: 6%

CNC(=O)Oc1cccc(OCCCOc2ccc([N+](=O)[O-])cc2)c1
mortality at 300 µg/mL (Lipaphis erysimi): 89% | Ratio IC50 [2]: 2 | Ratio IC50 [3]: 11 | IC50 (Acetylcholinesterase): 70 µM | inhibition [1]: 69%

CN(C)C(=O)Oc1ccccc1OC/C=C/COc1ccc(C(F)(F)F)cc1
inhibition [1]: 7%

CNC(=O)Oc1ccccc1OC/C=C/COc1ccc(C(F)(F)F)cc1
inhibition [1]: 17%

CN(C)C(=O)Oc1ccc(OCCCOc2ccc(C(F)(F)F)cc2)cc1
inhibition [1]: 1%

CN(C)C(=O)Oc1cccc(OC/C=C/COc2ccc(C(F)(F)F)cc2)c1
inhibition [1]: 13%

CNC(=O)Oc1ccccc1 [PHENYL METHYLCARBAMATE]
mortality at 300 µg/mL (Lipaphis erysimi): 76% | IC50 (Acetylcholinesterase): 766 µM | inhibition [1]: 46%

CNC(=O)Oc1cccc(C)c1 [METOLCARB]
mortality at 300 µg/mL (Lipaphis erysimi): 97% | IC50 (Acetylcholinesterase): 150 µM

CNC(=O)Oc1cccc(OCCCCOc2ccc(Cl)cc2)c1
inhibition [1]: 30%

CNC(=O)Oc1cccc(OCCCOc2ccc(C(F)(F)F)cc2)c1
mortality at 300 µg/mL (Lipaphis erysimi): 85% | Ratio IC50 [2]: 1 | Ratio IC50 [3]: 7 | IC50 (Acetylcholinesterase): 105 µM | inhibition [1]: 61%

CNC(=O)Oc1cccc(OCCOc2ccc(C(F)(F)F)cc2)c1
inhibition [1]: 20%

CNC(=O)Oc1ccc(OCCOc2ccc(C(F)(F)F)cc2)cc1
inhibition [1]: 2%

CNC(=O)Oc1ccccc1OCCCCOc1ccc(C(F)(F)F)cc1
inhibition [1]: 19%

CNC(=O)Oc1cccc(OC/C=C/COc2ccc(C(F)(F)F)cc2)c1
inhibition [1]: 12%
